Source: ChEMBL document CHEMBL3352424, “Synthesis, biological evaluation and 3D-QSAR study of hydrazide, semicarbazide and thiosemicarbazide derivatives of 4-(adamantan-1-yl)quinoline as anti-tuberculosis agents” (Eur J Med Chem, 2014)
Values after ≈ are worked out from the molar mass of the structure shown.

Key:
[1] = tested on: Mycobacterium tuberculosis; assay: Antitubercular activity against Mycobacterium tuberculosis H37Rv strain at 6.25 ug/ml by microplate alamar blue assay; assay type: functional
[2] = tested on: L929; assay: Cytotoxicity against mouse L929 cells assessed as reduction in cell viability up to 200 ug/ml after 5 days by MTT assay; assay type: cell-based; conditions: l929, 120 h
Method in brief: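 MTT viability assay in mouse fibroblasts, run on compounds active against TB, with 200 µg/mL as the highest test concentration.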

[3] = tested on: Mycobacterium tuberculosis; assay: Antitubercular activity against Mycobacterium tuberculosis H37Rv strain by BACTEC 460 radiometric assay; assay type: functional, organism-based

Compound | inhibition at 6.25 µg/mL [1] [%] | Activity [2] | IC50 [3] [µM] | MIC90 [3] [µg/mL] | MIC99 [3] [µg/mL]
O=C(NNC(=O)c1cc(C23CC4CC(CC(C4)C2)C3)c2ccccc2n1)NC1CCCC1 | 84 | Non-toxic | 2.75 | 6.25 (≈ 14.4 µM) | –
CCc1cccc(CC)c1NC(=O)NNC(=O)c1cc(C23CC4CC(CC(C4)C2)C3)c2ccccc2n1 | 27 | Non-toxic | 33.9 | 6.25 (≈ 12.6 µM) | –
O=C(NNC(=O)c1cc(C23CC4CC(CC(C4)C2)C3)c2ccccc2n1)NC1CCCCCCCCCCC1 | 87 | Non-toxic | 1.78 | 6.25 (≈ 11.8 µM) | –
CCCCOc1ccc(NC(=O)NNC(=O)c2cc(C34CC5CC(CC(C5)C3)C4)c3ccccc3n2)cc1 | 61 | Non-toxic | 7.76 | 6.25 (≈ 12.2 µM) | –
O=C(NNC(=O)c1cc(C23CC4CC(CC(C4)C2)C3)c2ccccc2n1)Nc1ccc(F)cc1 | 68 | Non-toxic | 6.46 | 6.25 (≈ 13.6 µM) | –
COc1ccc(NC(=O)NNC(=O)c2cc(C34CC5CC(CC(C5)C3)C4)c3ccccc3n2)cc1 | 78 | Non-toxic | 3.72 | 6.25 (≈ 13.3 µM) | –
Cc1cc(C)c(NC(=O)NNC(=O)c2cc(C34CC5CC(CC(C5)C3)C4)c3ccccc3n2)c(C)c1 | 77 | Non-toxic | 3.89 | 6.25 (≈ 12.9 µM) | –
O=C(NNC(=O)c1cc(C23CC4CC(CC(C4)C2)C3)c2ccccc2n1)Nc1cccc(F)c1 | 78 | Non-toxic | 3.8 | 6.25 (≈ 13.6 µM) | –
O=C(NNC(=S)Nc1ccccc1C(F)(F)F)c1cc(C23CC4CC(CC(C4)C2)C3)c2ccccc2n1 | 79 | Non-toxic | 2.88 | 6.25 (≈ 11.9 µM) | –
O=C(NNC(=S)Nc1ccc(OC(F)(F)F)cc1)c1cc(C23CC4CC(CC(C4)C2)C3)c2ccccc2n1 | 89 | Non-toxic | 1.45 | 6.25 (≈ 11.6 µM) | –
COc1cc(NC(=S)NNC(=O)c2cc(C34CC5CC(CC(C5)C3)C4)c3ccccc3n2)cc(OC)c1OC | 46 | Non-toxic | 14.5 | 6.25 (≈ 11.4 µM) | –
CCCCCNC(=O)NNC(=O)c1cc(C23CC4CC(CC(C4)C2)C3)c2ccccc2n1 | 55 | Non-toxic | 11.7 | 6.25 (≈ 14.4 µM) | –
O=C(NNC(=O)c1cc(C23CC4CC(CC(C4)C2)C3)c2ccccc2n1)NC12CC3CC(CC(C3)C1)C2 | 34 | Non-toxic | 24.5 | 6.25 (≈ 12.5 µM) | –
COc1cc(NC(=O)NNC(=O)c2cc(C34CC5CC(CC(C5)C3)C4)c3ccccc3n2)cc(OC)c1OC | 22 | Non-toxic | 41.7 | 6.25 (≈ 11.8 µM) | –
CC(C)(C)c1ccc(NC(=O)NNC(=O)c2cc(C34CC5CC(CC(C5)C3)C4)c3ccccc3n2)cc1 | 37 | Non-toxic | 22.4 | 6.25 (≈ 12.6 µM) | –
CCCCCCNC(=O)NNC(=O)c1cc(C23CC4CC(CC(C4)C2)C3)c2ccccc2n1 | 47 | Non-toxic | 15.8 | 6.25 (≈ 13.9 µM) | –
CCCCCCCCCCCCCCCCNC(=O)NNC(=O)c1cc(C23CC4CC(CC(C4)C2)C3)c2ccccc2n1 | 16 | Non-toxic | 56.2 | 6.25 (≈ 10.6 µM) | –
NNC(=O)c1ccncc1 [ISONIAZID] | – | – | – | – | 0.1 (≈ 0.729 µM)
CO[C@H]1/C=C/O[C@@]2(C)Oc3c(C)c(O)c4c(O)c(c(/C=N/N5CCN(C)CC5)c(O)c4c3C2=O)NC(=O)/C(C)=C\C=C\[C@H](C)[C@H](O)[C@@H](C)[C@@H](O)[C@@H](C)[C@H](OC(C)=O)[C@@H]1C [RIFAMPIN] | 99 | – | – | – | 0.2 (≈ 0.243 µM)
